Source: ChEMBL document CHEMBL1221182, “Functional characterization of IRESes by an inhibitor of the RNA helicase eIF4A” (Nat Chem Biol, 2006)

Target: Eukaryotic initiation factor 4A-I (Mus musculus, UniProt P60843)
Assay: Inhibition of eIF4A-mediated cap-dependent protein synthesis in FF-HCV-Ren mRNA transfected Swiss mouse Krebs2 cell extract by [35S]methionine metabolic labeling study
Summary of the method: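 Cell-free translation in Krebs-2 extracts programmed with capped bicistronic FF-HCV-Ren transcript: cap-dependent firefly cistron, HCV IRES-driven renilla cistron. Final mRNA 5 µg ml⁻¹, K⁺ 100 mM, compound titrated. Controls carry a matched final DMSO level. Products labeled with [³⁵S]methionine, separated by 10% SDS-PAGE, and autoradiographed. Luciferase activities are read by luminometer and expressed relative to vehicle reactions.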

Sequence of Eukaryotic initiation factor 4A-I (P60843 whole entry): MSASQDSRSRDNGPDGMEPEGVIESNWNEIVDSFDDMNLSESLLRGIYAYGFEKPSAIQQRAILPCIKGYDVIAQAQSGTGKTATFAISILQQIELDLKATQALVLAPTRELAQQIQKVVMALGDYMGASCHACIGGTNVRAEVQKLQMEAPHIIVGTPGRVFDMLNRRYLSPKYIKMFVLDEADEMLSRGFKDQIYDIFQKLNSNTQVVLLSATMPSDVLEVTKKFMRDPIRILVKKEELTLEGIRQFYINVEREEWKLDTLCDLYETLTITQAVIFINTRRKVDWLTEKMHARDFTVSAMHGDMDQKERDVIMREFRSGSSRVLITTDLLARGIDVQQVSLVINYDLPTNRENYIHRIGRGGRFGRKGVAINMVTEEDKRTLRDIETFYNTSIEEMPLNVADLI

Row | Structure (SMILES) | IC50 [µM]
1 | C[C@H]1C[C@]2(O[C@H]3C[C@H]4[C@@H]5CC[C@H]6C[C@H](O)CC[C@]6(C)[C@H]5[C@@H](O)C[C@]4(C)[C@H]3[C@@]2(C)O)OC1(C)C [EPIHIPPURISTANOL] | > 100
2 | CC(=O)O[C@@H]1C[C@@]2(C)[C@@H](CC[C@@H]3[C@@H]2[C@@H](O)C[C@@]2(C)[C@H]3C[C@@H]3O[C@@]4(C[C@H](C)C(C)(C)O4)[C@](C)(O)[C@@H]32)C[C@@H]1O | 1.5
3 | CC(=O)O[C@H]1C[C@@H]2CC[C@@H]3[C@H]([C@@H](O)C[C@@]4(C)[C@H]3C[C@@H]3O[C@]5(C[C@H](C)C(C)(C)O5)[C@](C)(O)[C@@H]34)[C@@]2(C)C[C@H]1O | 52
4 | CC(=O)O[C@@H]1CC[C@@]2(C)[C@@H](CC[C@@H]3[C@@H]2[C@@H](OC(C)=O)C[C@@]2(C)[C@H]3C[C@@H]3O[C@]4(C[C@H](C)C(C)(C)O4)[C@](C)(O)[C@@H]32)C1 | > 100
5 | CC(=O)O[C@@H]1CC[C@@]2(C)[C@@H](CC[C@@H]3[C@@H]2[C@@H](O)C[C@]24[C@H](O)O[C@]5(C)[C@H]2[C@H](C[C@@H]34)O[C@]52C[C@H](C)C(C)(C)O2)C1 [HIPPURISTANOHEMIACETAL] | 91
6 | CC(=O)O[C@@H]1CC[C@@]2(C)[C@@H](CC[C@@H]3[C@@H]2[C@@H](O)C[C@@]2(C)[C@H]3C[C@@H]3O[C@]4(C[C@H](C)C(C)(C)O4)[C@](C)(O)[C@@H]32)C1 | > 100
7 | CC(=O)O[C@H]1C[C@@H]2CC[C@@H]3[C@H]([C@@H](O)C[C@@]4(C)[C@H]3C[C@@H]3O[C@@]5(C[C@H](C)C(C)(C)O5)[C@](C)(O)[C@@H]34)[C@@]2(C)C[C@H]1O | 1.7
8 | CC(=O)O[C@@H]1CC[C@@]2(C)[C@@H](CC[C@@H]3[C@@H]2[C@@H](OC(C)=O)C[C@@]2(C)[C@H]3C[C@@H]3O[C@@]4(C[C@H](C)C(C)(C)O4)[C@](C)(O)[C@@H]32)C1 | 64
9 | C[C@H]1C[C@]2(O[C@H]3C[C@H]4[C@@H]5CC[C@H]6CC(=O)CC[C@]6(C)[C@H]5C(=O)C[C@]4(C)[C@H]3[C@@]2(C)O)OC1(C)C | > 100
